Measurements from ChEMBL document CHEMBL1156783, “Synthesis, biological evaluation, X-ray structure, and pharmacokinetics of aminopyrimidine c-jun-N-terminal kinase (JNK) inhibitors” (J Med Chem, 2010).
Activity calls are given as the source filed them. The calls are words filed in the database; no cut-off is given here.

Experiments:
[1] = Inhibition of p38 kinase by time resolved fluorescence assay
Method in brief: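 Commercial recombinant p38 in a homogeneous time-resolved fluorescence biochemical assay run per an earlier protocol. IC50 is the average of three or more experiments.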

[2] = Cmax in Sprague-Dawley rat at 2 mg/kg, po; assay type: ADME, organism-based; set-up: dose 2 mg/kg, route oral; conditions: in vivo
[3] = Volume of distribution in Sprague-Dawley rat at 1 mg/kg, iv and 2 mg/kg, po; assay type: ADME, organism-based; conditions: in vivo
Method in brief: (§1)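 Sprague-Dawley rats (n = 3) given 1 mg/kg i.v. and 2 mg/kg oral gavage. Blood was drawn into EDTA at 5, 15, 30 min and 1, 2, 4, 6, 8 h. Plasma proteins were precipitated with acetonitrile and drug was measured by LC-MS/MS. Cmax, AUC, t1/2, CL, Vd and oral bioavailability came from noncompartmental analysis.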

[4] = Plasma clearance in Sprague-Dawley rat at 1 mg/kg, iv and 2 mg/kg, po; assay type: ADME, organism-based; method in brief: as §1
Liver microsomes [5] = assay: Metabolic stability in rat liver microsomes at 1 uM by LC-MS/MS analysis; assay type: ADME, Microsome
Liver microsomes [6] = assay: Metabolic stability in human liver microsomes at 1 uM by LC-MS/MS analysis; assay type: ADME, Microsome
CYP2D6 = CYP2D6 (Homo sapiens, UniProt P10635); assay: Inhibition of human CYP2D6 at 10 uM after 15 mins; assay type: ADME
Chain of CYP2D6 (P10635 whole entry): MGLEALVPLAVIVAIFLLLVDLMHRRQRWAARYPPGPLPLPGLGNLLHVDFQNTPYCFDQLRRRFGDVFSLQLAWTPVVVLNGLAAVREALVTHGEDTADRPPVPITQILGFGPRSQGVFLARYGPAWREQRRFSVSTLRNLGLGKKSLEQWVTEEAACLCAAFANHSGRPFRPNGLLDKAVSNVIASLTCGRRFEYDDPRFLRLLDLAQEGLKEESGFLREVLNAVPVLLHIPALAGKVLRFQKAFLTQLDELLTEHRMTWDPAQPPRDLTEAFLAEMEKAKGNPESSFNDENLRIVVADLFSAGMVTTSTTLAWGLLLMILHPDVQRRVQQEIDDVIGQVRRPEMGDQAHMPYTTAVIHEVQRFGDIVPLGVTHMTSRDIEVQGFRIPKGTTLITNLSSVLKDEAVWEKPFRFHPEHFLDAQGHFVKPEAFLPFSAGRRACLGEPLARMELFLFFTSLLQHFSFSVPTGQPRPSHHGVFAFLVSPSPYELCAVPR

[7] = Metabolic stability in mouse liver microsomes at 1 uM by LC-MS/MS analysis; assay type: ADME, Microsome
[8] = AUC in Sprague-Dawley rat at 2 mg/kg, po; assay type: ADME, organism-based; set-up: dose 2 mg/kg, route oral; conditions: plasma
CYP3A4 = CYP3A4 (Homo sapiens, UniProt P08684); assay: Inhibition of human CYP3A4 at 10 uM after 15 mins; assay type: ADME
Chain of CYP3A4 (P08684 whole entry): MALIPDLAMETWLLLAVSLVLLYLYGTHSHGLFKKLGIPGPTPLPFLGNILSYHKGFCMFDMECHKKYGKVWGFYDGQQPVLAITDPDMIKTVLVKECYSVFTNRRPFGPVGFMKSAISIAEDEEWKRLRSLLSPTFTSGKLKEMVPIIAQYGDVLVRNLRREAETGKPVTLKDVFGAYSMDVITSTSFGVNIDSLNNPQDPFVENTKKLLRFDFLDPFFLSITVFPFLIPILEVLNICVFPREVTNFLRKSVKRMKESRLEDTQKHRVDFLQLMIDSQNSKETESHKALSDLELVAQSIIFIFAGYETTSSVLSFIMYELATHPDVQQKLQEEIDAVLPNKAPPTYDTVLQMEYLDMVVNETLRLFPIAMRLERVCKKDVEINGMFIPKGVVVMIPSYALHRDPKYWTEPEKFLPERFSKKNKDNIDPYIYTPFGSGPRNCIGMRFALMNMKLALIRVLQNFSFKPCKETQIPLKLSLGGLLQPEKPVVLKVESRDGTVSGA

CYP2C9 = CYP2C9 (Homo sapiens, UniProt P11712); assay: Inhibition of human CYP2C9 at 10 uM after 15 mins; assay type: ADME
Chain of CYP2C9 (P11712 whole entry): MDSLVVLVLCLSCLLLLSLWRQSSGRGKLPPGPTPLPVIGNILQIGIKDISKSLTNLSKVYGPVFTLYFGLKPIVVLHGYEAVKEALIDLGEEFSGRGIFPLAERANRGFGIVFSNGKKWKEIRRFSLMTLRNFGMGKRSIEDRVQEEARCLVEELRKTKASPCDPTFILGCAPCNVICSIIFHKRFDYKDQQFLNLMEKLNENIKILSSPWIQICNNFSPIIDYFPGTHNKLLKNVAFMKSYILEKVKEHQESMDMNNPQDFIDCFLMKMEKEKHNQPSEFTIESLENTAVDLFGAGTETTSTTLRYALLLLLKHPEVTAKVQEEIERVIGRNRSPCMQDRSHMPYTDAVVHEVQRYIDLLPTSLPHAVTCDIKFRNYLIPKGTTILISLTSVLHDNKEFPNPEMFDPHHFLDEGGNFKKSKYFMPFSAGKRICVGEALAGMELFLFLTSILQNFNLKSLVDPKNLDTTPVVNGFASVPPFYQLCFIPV

CYP1A2 = target: T1, CYP1A2 (Homo sapiens, UniProt P05177); assay: Inhibition of human CYP1A2 at 10 uM after 15 mins; assay type: ADME
T1 sequence (P05177 whole entry): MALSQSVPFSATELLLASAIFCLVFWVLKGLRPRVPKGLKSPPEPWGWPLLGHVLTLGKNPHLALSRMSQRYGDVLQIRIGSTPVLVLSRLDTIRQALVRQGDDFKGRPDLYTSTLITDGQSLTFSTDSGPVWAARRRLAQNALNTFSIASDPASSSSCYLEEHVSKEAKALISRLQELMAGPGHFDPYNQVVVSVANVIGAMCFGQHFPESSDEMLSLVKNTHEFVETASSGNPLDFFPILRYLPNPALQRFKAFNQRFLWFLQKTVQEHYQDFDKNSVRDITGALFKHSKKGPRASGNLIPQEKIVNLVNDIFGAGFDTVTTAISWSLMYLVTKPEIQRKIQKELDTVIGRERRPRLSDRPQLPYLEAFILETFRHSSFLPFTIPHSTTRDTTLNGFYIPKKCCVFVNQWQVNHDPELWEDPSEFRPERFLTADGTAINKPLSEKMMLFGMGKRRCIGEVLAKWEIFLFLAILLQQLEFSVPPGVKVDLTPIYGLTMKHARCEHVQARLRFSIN

Rattus norvegicus = assay: Oral bioavailability in Sprague-Dawley rat at 2 mg/kg; assay type: ADME, organism-based; conditions: in vivo; method in brief: as §1
[9] = target: Mitogen-activated protein kinase 10 (Homo sapiens, UniProt P53779); assay: Inhibition of JNK3 by time resolved fluorescence assay
Chain of Mitogen-activated protein kinase 10 (P53779 whole entry): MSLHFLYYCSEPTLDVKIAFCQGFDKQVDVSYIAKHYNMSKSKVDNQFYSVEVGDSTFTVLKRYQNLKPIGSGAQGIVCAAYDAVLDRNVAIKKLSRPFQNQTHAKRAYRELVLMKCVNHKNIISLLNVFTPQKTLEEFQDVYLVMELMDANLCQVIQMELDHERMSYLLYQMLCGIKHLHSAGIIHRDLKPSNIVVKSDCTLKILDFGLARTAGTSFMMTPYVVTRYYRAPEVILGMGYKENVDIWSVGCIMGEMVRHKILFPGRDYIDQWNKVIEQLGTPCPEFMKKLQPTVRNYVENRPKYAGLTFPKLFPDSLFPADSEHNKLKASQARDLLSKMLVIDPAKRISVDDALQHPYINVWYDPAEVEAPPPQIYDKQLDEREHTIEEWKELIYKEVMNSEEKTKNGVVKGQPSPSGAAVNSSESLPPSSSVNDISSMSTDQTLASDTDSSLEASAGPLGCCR

[10] = target: Mitogen-activated protein kinase 8 (Homo sapiens, UniProt P45983); assay: Inhibition of JNK1 by time resolved fluorescence assay
Chain of Mitogen-activated protein kinase 8 (P45983 whole entry): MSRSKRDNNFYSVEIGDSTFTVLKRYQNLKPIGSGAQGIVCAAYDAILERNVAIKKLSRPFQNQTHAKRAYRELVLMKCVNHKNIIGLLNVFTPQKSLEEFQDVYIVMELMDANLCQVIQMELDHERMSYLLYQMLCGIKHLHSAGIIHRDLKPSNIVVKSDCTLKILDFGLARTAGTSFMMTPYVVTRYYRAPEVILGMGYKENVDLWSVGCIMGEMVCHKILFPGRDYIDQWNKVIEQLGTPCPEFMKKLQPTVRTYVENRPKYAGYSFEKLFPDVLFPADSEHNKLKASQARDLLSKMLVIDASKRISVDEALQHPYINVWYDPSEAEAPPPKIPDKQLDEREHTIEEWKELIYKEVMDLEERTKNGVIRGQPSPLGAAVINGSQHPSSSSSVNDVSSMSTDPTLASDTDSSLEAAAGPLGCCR

[11] = Half life in Sprague-Dawley rat at 1 mg/kg, iv and 2 mg/kg, po; assay type: ADME, organism-based; conditions: in vivo; method in brief: as §1
[12] = Inhibition of c-jun phosphorylation in rat INS-1 cells; assay type: cell-based; conditions: INS1
[13] = target: Mitogen-activated protein kinase kinase kinase 10 (Homo sapiens) (UniProt Q02779); assay: Inhibition of MLK2 at 3 uM
Method in brief: (§2)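 Counterscreen in a biochemical panel of 400 kinases. Each kinase was tested at a single inhibitor level of 3 μM, and percent inhibition was recorded.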

[14] = target: Mitogen-activated protein kinase kinase kinase 4 (Homo sapiens) (UniProt Q9Y6R4); assay: Inhibition of MAPK3K4 at 3 uM; method in brief: as §2
[15] = target: Dual specificity mitogen-activated protein kinase kinase 4 (Homo sapiens) (UniProt P45985); assay: Inhibition of MKK4 at 3 uM
Chain of Dual specificity mitogen-activated protein kinase kinase 4 (Homo sapiens) (P45985 whole entry): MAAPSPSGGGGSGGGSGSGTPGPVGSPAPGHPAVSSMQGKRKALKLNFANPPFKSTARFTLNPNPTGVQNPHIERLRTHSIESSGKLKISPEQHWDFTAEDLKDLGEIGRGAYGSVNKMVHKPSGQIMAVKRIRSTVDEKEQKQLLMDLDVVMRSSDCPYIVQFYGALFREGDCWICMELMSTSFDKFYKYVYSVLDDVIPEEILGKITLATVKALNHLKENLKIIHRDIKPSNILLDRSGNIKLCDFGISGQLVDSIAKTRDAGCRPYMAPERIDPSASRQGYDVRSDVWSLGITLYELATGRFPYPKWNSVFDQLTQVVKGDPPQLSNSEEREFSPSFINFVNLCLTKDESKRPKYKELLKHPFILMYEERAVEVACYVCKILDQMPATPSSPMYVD

[16] = Inhibition of streptozotocin-induced H2O2 production in rat INS1(823/13) cells treated 30 mins before streptozotocin challenge measured after 4 hrs; assay type: functional, cell-based
Method in brief: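 Rat insulinoma INS1 823/13 cells in RPMI 1640 with 10% FBS were plated and left overnight at 37 °C. Compound in DMSO was added 30 min before 4 mM STZ and kept through 4 h of STZ at 37 °C. Cells were loaded with 5 μM CM-H2DCFDA for 1 h, and fluorescence was read at 495/525 nm. Signal was normalized to STZ alone. A 12-point curve was fitted by four-parameter regression over four biological replicates run in duplicate.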

[17] = target: Mitogen-activated protein kinase kinase kinase 9 (Homo sapiens) (UniProt P80192); assay: Inhibition of MLK1 at 3 uM; method in brief: as §2
[18] = target: Dual specificity mitogen-activated protein kinase kinase 7 (Homo sapiens) (UniProt O14733); assay: Inhibition of MKK7 at 3 uM
[19] = target: Mitogen-activated protein kinase kinase kinase 5 (Homo sapiens) (UniProt Q99683); assay: Inhibition of ASK1 at 3 uM
Chain of Mitogen-activated protein kinase kinase kinase 5 (Homo sapiens) (Q99683 whole entry): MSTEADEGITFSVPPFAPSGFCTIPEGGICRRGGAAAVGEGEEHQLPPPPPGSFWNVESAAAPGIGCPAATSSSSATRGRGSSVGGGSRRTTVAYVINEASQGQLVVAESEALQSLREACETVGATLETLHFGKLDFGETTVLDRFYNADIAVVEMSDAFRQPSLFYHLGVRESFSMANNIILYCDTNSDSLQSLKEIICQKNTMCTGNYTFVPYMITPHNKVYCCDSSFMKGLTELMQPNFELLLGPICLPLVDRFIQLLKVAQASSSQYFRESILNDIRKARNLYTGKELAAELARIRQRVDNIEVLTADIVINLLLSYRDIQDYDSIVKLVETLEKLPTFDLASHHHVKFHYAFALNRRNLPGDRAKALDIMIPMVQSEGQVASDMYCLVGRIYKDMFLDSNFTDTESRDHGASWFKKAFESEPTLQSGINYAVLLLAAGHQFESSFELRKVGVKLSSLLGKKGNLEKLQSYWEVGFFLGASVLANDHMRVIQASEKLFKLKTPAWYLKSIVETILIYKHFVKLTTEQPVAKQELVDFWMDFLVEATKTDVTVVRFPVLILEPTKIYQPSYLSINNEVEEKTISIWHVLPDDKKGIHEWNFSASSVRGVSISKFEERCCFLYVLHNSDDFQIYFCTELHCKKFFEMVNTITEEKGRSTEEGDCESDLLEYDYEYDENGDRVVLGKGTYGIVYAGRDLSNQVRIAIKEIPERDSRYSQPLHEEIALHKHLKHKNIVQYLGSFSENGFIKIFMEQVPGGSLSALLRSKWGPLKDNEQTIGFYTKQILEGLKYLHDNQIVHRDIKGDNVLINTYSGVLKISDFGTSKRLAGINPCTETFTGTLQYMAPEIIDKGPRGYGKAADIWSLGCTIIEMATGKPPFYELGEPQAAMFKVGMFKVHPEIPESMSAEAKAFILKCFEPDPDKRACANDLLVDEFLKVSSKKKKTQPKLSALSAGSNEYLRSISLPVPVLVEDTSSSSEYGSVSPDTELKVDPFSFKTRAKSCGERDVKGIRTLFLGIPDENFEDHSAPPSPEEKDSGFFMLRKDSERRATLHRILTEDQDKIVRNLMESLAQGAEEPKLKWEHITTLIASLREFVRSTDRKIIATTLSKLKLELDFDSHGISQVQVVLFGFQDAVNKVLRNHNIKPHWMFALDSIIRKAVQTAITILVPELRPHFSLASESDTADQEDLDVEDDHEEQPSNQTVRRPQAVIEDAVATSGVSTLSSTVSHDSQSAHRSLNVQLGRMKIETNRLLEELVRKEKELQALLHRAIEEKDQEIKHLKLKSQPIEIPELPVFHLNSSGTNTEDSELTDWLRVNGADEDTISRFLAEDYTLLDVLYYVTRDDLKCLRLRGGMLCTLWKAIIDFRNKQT

[20] = target: Mitogen-activated protein kinase kinase kinase 11 (Homo sapiens) (UniProt Q16584); assay: Inhibition of MLK3 at 3 uM; method in brief: as §2
[21] = target: Mitogen-activated protein kinase kinase kinase 2 (Homo sapiens) (UniProt Q9Y2U5); assay: Inhibition of MAPK3K2 at 3 uM; method in brief: as §2
Chain of Mitogen-activated protein kinase kinase kinase 2 (Homo sapiens) (Q9Y2U5 whole entry): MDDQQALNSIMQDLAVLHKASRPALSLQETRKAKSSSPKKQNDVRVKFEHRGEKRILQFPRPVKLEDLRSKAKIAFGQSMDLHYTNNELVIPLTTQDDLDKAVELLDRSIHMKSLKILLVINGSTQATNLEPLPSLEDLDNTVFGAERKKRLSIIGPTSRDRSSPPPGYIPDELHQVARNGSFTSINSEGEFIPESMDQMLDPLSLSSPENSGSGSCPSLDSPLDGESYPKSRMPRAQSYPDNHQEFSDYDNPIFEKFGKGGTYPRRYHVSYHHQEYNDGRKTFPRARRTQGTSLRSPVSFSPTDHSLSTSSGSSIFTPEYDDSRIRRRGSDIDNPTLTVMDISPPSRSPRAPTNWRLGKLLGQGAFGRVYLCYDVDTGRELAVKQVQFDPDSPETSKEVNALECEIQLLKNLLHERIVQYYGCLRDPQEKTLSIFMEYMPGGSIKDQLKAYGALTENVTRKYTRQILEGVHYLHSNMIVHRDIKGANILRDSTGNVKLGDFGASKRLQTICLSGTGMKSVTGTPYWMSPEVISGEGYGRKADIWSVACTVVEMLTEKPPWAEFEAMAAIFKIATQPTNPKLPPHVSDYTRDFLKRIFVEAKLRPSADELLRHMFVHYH

[22] = target: Mitogen-activated protein kinase kinase kinase 1 (Homo sapiens) (UniProt Q13233); assay: Inhibition of MAPK3K1 at 3 uM; method in brief: as §2
[23] = target: Mitogen-activated protein kinase kinase kinase 3 (Homo sapiens) (UniProt Q99759); assay: Inhibition of MAPK3K3 at 3 uM; method in brief: as §2
[24] = Selectivity ratio of IC50 for JNK3 over IC50 for p38 kinase
[25] = Selectivity ratio of IC50 for JNK1 over IC50 for p38 kinase
Jurkat = assay: Inhibition of IL-2 release in human Jurkat cells at 10 uM; assay type: functional
Plasma [26] = assay: Protein binding in mouse plasma; assay type: ADME, cell-free
Plasma [27] = assay: Protein binding in dog plasma; assay type: ADME, cell-free, Canis lupus familiaris
Plasma [28] = assay: Protein binding in rat plasma; assay type: ADME, cell-free
Plasma [29] = assay: Protein binding in monkey plasma; assay type: ADME, cell-free, Macaca mulatta; conditions: rhesus monkey
Plasma [30] = assay: Protein binding in human plasma; assay type: ADME, cell-free

## CS(=O)(=O)Nc1ccc(-c2ccnc(Nc3ccc(S(N)(=O)=O)cc3)n2)cc1
[1]
  IC50: > 20 µM

## NC(=O)c1ccc(Nc2nccc(-c3ccccc3)n2)cc1
[1]
  IC50: > 20 µM

## N#Cc1cc(-c2ccnc(Nc3ccc(-n4cnc(-c5ccccn5)n4)cc3)n2)cc(N2CCOCC2)c1
[2]
  Cmax: 0.5 µM
[3]
  Vd: 0.6 L/kg
[4]
  clearance: 0.18 L/h/kg
Liver microsomes [5]
  Stability: 47 min
Liver microsomes [6]
  Stability: 29 min
CYP2D6
  inhibition at 0.25 h, 10 µM: -4%
[7]
  Stability: 51 min
[8]
  AUC: 5900 nM·h
CYP3A4
  inhibition at 0.25 h, 10 µM: 33%
CYP2C9
  inhibition at 0.25 h, 10 µM: -2%
CYP1A2
  inhibition at 0.25 h, 10 µM: 15%
Rattus norvegicus
  F: 27%
[9]
  IC50: 0.079 µM
[10]
  IC50: 0.039 µM
[11]
  half-life: 3 h
[1]
  IC50: > 20 µM

## CN1CCN(c2ncn(-c3ccc(Nc4nccc(-c5cc(F)cc(N6CCOCC6)c5)n4)cc3)n2)CC1
[12]
  IC50: 0.26 µM
[9]
  IC50: 0.133 µM
[10]
  IC50: 0.102 µM
[1]
  IC50: > 20 µM

## CS(=O)(=O)Nc1ccc(-c2ccnc(Nc3ccc(-n4ccnn4)cc3)n2)cc1
[12]
  IC50: 0.21 µM
[9]
  IC50: 0.004 µM
[10]
  IC50: 0.016 µM
[1]
  IC50: > 20 µM

## Fc1cc(-c2cc[nH]/c(=N/c3ccc(-n4cnc(N5CCOCC5)n4)cc3)n2)cc(N2CCOCC2)c1
[13]
  Activity: inactive
[14]
  Activity: inactive
[15]
  Activity: inactive
[16]
  IC50: 0.00081 µM
[17]
  Activity: inactive
[12]
  IC50: 0.054 µM
[18]
  Activity: inactive
[19]
  Activity: inactive
[20]
  Activity: inactive
[21]
  Activity: inactive
[22]
  Activity: inactive
[23]
  Activity: inactive
[1]
  IC50: > 20 µM

## Cc1ncn(-c2ccc(Nc3nccc(-c4cc(C#N)cc(N5CCOCC5)c4)n3)cc2)n1
[12]
  IC50: 0.089 µM
[24]
  Ratio IC50: > 135
[9]
  IC50: 0.079 µM
[25]
  Ratio IC50: > 135
[10]
  IC50: 0.054 µM
[1]
  IC50: > 20 µM

## c1cncc(-c2ncn(-c3ccc(Nc4nccc(-c5cccc(N6CCOCC6)c5)n4)cc3)n2)c1
[10]
  IC50: 0.097 µM
[1]
  IC50: > 20 µM

## c1cc(-c2ccnc(Nc3ccc(-n4ccnn4)cc3)n2)cc(N2CCOCC2)c1
[9]
  IC50: 0.365 µM
[10]
  IC50: 0.123 µM
[1]
  IC50: > 20 µM

## Cn1nnc(-c2ccc(Nc3nccc(-c4cc(C#N)cc(N5CCOCC5)c4)n3)cc2)n1
[2]
  Cmax: 0.07 µM
[3]
  Vd: 3.3 L/kg
[4]
  clearance: 2.64 L/h/kg
Liver microsomes [5]
  Stability: 11 min
Liver microsomes [6]
  Stability: 17 min
CYP2D6
  inhibition at 0.25 h, 10 µM: 10%
[7]
  Stability: 26 min
[8]
  AUC: 240 nM·h
CYP3A4
  inhibition at 0.25 h, 10 µM: 15%
CYP2C9
  inhibition at 0.25 h, 10 µM: 7%
CYP1A2
  inhibition at 0.25 h, 10 µM: -1%
Rattus norvegicus
  F: 14%
[9]
  IC50: 0.14 µM
[10]
  IC50: 0.045 µM
[11]
  half-life: 1.9 h
[1]
  IC50: > 20 µM

## N#C/C(=C1/Nc2ccccc2S1)c1ccnc(NCCc2cccnc2)n1
Jurkat
  inhibition at 10 µM: 90%

## Cc1ncn(-c2ccc(Nc3nccc(-c4cccc(N5CCOCC5)c4)n3)cc2)n1
[2]
  Cmax: 0.95 µM
[3]
  Vd: 0.4 L/kg
[4]
  clearance: 0.6 L/h/kg
Liver microsomes [5]
  Stability: 17 min
Liver microsomes [6]
  Stability: 18 min
[12]
  IC50: 0.281 µM
CYP2D6
  inhibition at 0.25 h, 10 µM: 4%
[7]
  Stability: 5 min
[8]
  AUC: 2000 nM·h
CYP3A4
  inhibition at 0.25 h, 10 µM: 48%
CYP2C9
  inhibition at 0.25 h, 10 µM: 43%
CYP1A2
  inhibition at 0.25 h, 10 µM: 39%
Rattus norvegicus
  F: 25%
[9]
  IC50: 0.39 µM
[10]
  IC50: 0.113 µM
[11]
  half-life: 0.8 h
[1]
  IC50: > 20 µM

## Fc1cc(-c2ccnc(Nc3ccc(-n4cnc(N5CCOCC5)n4)cc3)n2)cc(N2CCOCC2)c1
[2]
  Cmax: 0.3 µM
[3]
  Vd: 2.5 L/kg
[4]
  clearance: 1.2 L/h/kg
Liver microsomes [5]
  Stability: 41 min
Plasma [26]
  PPB: 92%
Plasma [27]
  PPB: 96%
Plasma [28]
  PPB: 98%
Liver microsomes [6]
  Stability: 26 min
CYP2D6
  inhibition at 0.25 h, 10 µM: 4%
[7]
  Stability: 21 min
[8]
  AUC: 1400 nM·h
CYP3A4
  inhibition at 0.25 h, 10 µM: 89%
CYP2C9
  inhibition at 0.25 h, 10 µM: 75%
CYP1A2
  inhibition at 0.25 h, 10 µM: 70%
Rattus norvegicus
  F: 45%
[10]
  IC50: 0.099 µM
[11]
  half-life: 2.4 h
Plasma [29]
  PPB: 96%
Plasma [30]
  PPB: 92%
